Assay results reported in ChEMBL document CHEMBL3797175, “Discovery of 6-(difluoro(6-(4-fluorophenyl)-[1,2,4]triazolo[4,3-b][1,2,4]triazin-3-yl)methyl)quinoline as a highly potent and selective c-Met inhibitor” (Eur J Med Chem, 2016).
The source made the active and inactive calls. No cut-off for these calls is given here.

Tests used:
[1] = AUC (0 to infinity) in Sprague-Dawley rat at 10 mg/kg, po administered as single dose; format: ADME, organism-based; set-up: dose 10 mg/kg, route oral, time infinity; details: in vivo
[2] = target: ALK tyrosine kinase receptor (Homo sapiens) (UniProt Q9UM73); assay: Inhibition of recombinant ALK (unknown origin) using poly (Glu, Tyr) 4:1 as substrate at 1000 nM incubated for 60 mins by ELISA relative to control
How it was run: (§1)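 Recombinant tyrosine kinases assayed on wells precoated with poly(Glu,Tyr)4:1 (20 µg/mL). ATP 10 µmol/L in HEPES pH 7.4 buffer with MgCl2, MnCl2, Na3VO4 and DTT; compound in 1% DMSO, 1% DMSO as control. Reaction 60 min at 37 °C. Phosphotyrosine detected with PY99 and HRP anti-mouse, o-phenylenediamine, A490. Inhibition % relative to control; two experiments.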

[3] = target: Proto-oncogene tyrosine-protein kinase ROS (Homo sapiens) (UniProt P08922); assay: Inhibition of recombinant ROS1 (unknown origin) using poly (Glu, Tyr) 4:1 as substrate at 1000 nM incubated for 60 mins by ELISA relative to control; how it was run: as §1
[4] = target: Receptor tyrosine-protein kinase erbB-2 (Homo sapiens) (UniProt P04626); assay: Inhibition of recombinant ERBB2 (unknown origin) using poly (Glu, Tyr) 4:1 as substrate at 1000 nM incubated for 60 mins by ELISA relative to control; how it was run: as §1
[5] = target: Receptor tyrosine-protein kinase erbB-4 (Homo sapiens) (UniProt Q15303); assay: Inhibition of recombinant ERBB4 (unknown origin) using poly (Glu, Tyr) 4:1 as substrate at 1000 nM incubated for 60 mins by ELISA relative to control; how it was run: as §1
[6] = Selectivity ratio of IC50 for human AGS cells to IC50 for human MKN45 cells; format: ADME, cell-based
How it was run: (§2)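 Both IC50s in each ratio come from one proliferation assay. Cells were seeded and exposed the next day to a range of concentrations for 72 h, then read by SRB or MTT. IC50s were fitted by four-parameter concentration–response, with each concentration at least in triplicate and at least 2 experiments. BaF3/TPR-Met is murine pre-B BaF3 transfected with TPR-MET and puromycin-selected.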

[7] = Selectivity ratio of IC50 for human SNU1 cells to IC50 for human MKN45 cells; format: ADME, cell-based; details: mkn-45
[8] = target: Vascular endothelial growth factor receptor 1 (Homo sapiens) (UniProt P17948); assay: Inhibition of recombinant FLT1 (unknown origin) using poly (Glu, Tyr) 4:1 as substrate at 1000 nM incubated for 60 mins by ELISA relative to control; how it was run: as §1
[9] = target: Ephrin type-B receptor 2 (Homo sapiens) (UniProt P29323); assay: Inhibition of recombinant EPHB2 (unknown origin) using poly (Glu, Tyr) 4:1 as substrate at 1000 nM incubated for 60 mins by ELISA relative to control; how it was run: as §1
[10] = target: T1, Hepatocyte growth factor receptor (Homo sapiens, UniProt P08581); assay: Inhibition of c-Met phosphorylation at Tyrosine 1234 in human MKN45 cells at 10 nM after 1 hr by Western blot analysis; format: cell-based; details: MKN-45
How it was run: (§3)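 EBC-1 or MKN45 cells treated with compound 1 h at 37 °C without HGF, then lysed in 1× SDS sample buffer. Lysates run on 10% SDS-PAGE and transferred to nitrocellulose. Probed with antibodies to c-Met, phospho-c-Met, phospho-ERK1/2, phospho-AKT, AKT and GAPDH, then HRP secondary. ECL detection.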

[11] = target: T2, TPR/MET fusion protein (Mus musculus) (UniProt P16056+F6ZDS4); assay: Inhibition of TPR-MET phosphorylation in mouse BAF3 cells at 10 nM after 1 hr by Western blot analysis; format: cell-based
How it was run: (§4)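 BaF3 stably expressing TPR-MET (puromycin-selected), grown with IL-3-conditioned medium. Treated 1 h at 37 °C, lysed in SDS sample buffer. 10% SDS-PAGE and immunoblot for phospho-c-Met, phospho-ERK1/2, phospho-AKT and totals; ECL detection.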

[12] = target: T1, Hepatocyte growth factor receptor; assay: Inhibition of c-Met phosphorylation at Tyrosine 1234 in HGF stimulated human U87MG cells at 10 nM after 1 hr by Western blot analysis; format: cell-based; details: U-87MG ATCC
How it was run: (§5)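 U87MG cells serum-starved 24 h, pretreated with compound 1 h at 37 °C, then stimulated with HGF (100 ng/mL) for 15 min. Lysed in 1× SDS sample buffer, resolved by 10% SDS-PAGE and blotted to nitrocellulose. Probed for phospho-c-Met, phospho-ERK1/2, phospho-AKT and totals, with GAPDH as loading control. ECL detection.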

[13] = target: T1, Hepatocyte growth factor receptor; assay: Inhibition of c-Met in human EBC1 cells assessed as reduction in ERK phosphorylation at Tyrosine 204 at 10 nM after 1 hr by Western blot analysis; format: cell-based; how it was run: as §3
[14] = target: T2, TPR/MET fusion protein (Mus musculus); assay: Inhibition of TPR-MET in mouse BAF3 cells assessed as reduction in ERK phosphorylation at Tyrosine 204 at 10 nM after 1 hr by Western blot analysis; format: cell-based; how it was run: as §4
[15] = target: T1, Hepatocyte growth factor receptor; assay: Inhibition of c-Met in HGF stimulated human U87MG cells assessed as reduction in ERK phosphorylation at Tyrosine 204 at 10 nM after 1 hr by Western blot analysis; format: cell-based; details: U-87MG ATCC; how it was run: as §5
[16] = target: Tyrosine-protein kinase receptor TYRO3 (Homo sapiens, UniProt Q06418); assay: Inhibition of recombinant TYRO3 (unknown origin) using poly (Glu, Tyr) 4:1 as substrate incubated for 60 mins by ELISA
[17] = target: Tyrosine-protein kinase Mer (Homo sapiens, UniProt Q12866); assay: Inhibition of recombinant c-Mer (unknown origin) using poly (Glu, Tyr) 4:1 as substrate incubated for 60 mins by ELISA
NCI-H226 = assay: Antiproliferative activity against human NCI-H226 cells after 72 hrs by SRB or MTT assay; format: functional, cell-based; details: NCI-H226, 72 h
How it was run: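 Cells seeded, exposed next day to a range of concentrations for 72 h. Growth read by sulforhodamine B or MTT. IC50 from four-parameter concentration-response fit. Each concentration tested at least in triplicate, with at least 2 experiments.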

[18] = Antitumor activity against human MKN45 cells xenografted in athymic nude mouse assessed as tumor growth inhibition at 6.25 mg/kg, po bid for 21 days measured twice a week during compound dosing relative to control; format: functional; details: MKN-45, po, 504 h, read-out: TGI
How it was run: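 Nude mice bearing s.c. tumours. Cells were first grown s.c. to 700–800 mm³, then 1.5 mm³ fragments were transplanted s.c. into the right flank. Mice were randomised at 100–200 mm³ (n=6 treated, n=12 vehicle) and dosed orally twice daily for 21 days. Caliper measurement twice weekly; TV = length×width²/2. TGI taken on the final day versus vehicle; Student's t test.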

[19] = Selectivity ratio of IC50 for human BGC823 cells to IC50 for human EBC1 cells; format: ADME, cell-based; details: bgc-823; how it was run: as §2
[20] = Selectivity ratio of IC50 for human BGC823 cells to IC50 for mouse BAF3 cells expressing TPR-MET; format: ADME, cell-based; how it was run: as §2
[21] = Selectivity ratio of IC50 for human MGC803 cells to IC50 for human EBC1 cells; format: ADME, cell-based; details: mgc-803; how it was run: as §2
[22] = Selectivity ratio of IC50 for human SPCA4 cells to IC50 for human EBC1 cells; format: ADME, cell-based; details: spc-a4

T1 sequence (P08581 whole entry): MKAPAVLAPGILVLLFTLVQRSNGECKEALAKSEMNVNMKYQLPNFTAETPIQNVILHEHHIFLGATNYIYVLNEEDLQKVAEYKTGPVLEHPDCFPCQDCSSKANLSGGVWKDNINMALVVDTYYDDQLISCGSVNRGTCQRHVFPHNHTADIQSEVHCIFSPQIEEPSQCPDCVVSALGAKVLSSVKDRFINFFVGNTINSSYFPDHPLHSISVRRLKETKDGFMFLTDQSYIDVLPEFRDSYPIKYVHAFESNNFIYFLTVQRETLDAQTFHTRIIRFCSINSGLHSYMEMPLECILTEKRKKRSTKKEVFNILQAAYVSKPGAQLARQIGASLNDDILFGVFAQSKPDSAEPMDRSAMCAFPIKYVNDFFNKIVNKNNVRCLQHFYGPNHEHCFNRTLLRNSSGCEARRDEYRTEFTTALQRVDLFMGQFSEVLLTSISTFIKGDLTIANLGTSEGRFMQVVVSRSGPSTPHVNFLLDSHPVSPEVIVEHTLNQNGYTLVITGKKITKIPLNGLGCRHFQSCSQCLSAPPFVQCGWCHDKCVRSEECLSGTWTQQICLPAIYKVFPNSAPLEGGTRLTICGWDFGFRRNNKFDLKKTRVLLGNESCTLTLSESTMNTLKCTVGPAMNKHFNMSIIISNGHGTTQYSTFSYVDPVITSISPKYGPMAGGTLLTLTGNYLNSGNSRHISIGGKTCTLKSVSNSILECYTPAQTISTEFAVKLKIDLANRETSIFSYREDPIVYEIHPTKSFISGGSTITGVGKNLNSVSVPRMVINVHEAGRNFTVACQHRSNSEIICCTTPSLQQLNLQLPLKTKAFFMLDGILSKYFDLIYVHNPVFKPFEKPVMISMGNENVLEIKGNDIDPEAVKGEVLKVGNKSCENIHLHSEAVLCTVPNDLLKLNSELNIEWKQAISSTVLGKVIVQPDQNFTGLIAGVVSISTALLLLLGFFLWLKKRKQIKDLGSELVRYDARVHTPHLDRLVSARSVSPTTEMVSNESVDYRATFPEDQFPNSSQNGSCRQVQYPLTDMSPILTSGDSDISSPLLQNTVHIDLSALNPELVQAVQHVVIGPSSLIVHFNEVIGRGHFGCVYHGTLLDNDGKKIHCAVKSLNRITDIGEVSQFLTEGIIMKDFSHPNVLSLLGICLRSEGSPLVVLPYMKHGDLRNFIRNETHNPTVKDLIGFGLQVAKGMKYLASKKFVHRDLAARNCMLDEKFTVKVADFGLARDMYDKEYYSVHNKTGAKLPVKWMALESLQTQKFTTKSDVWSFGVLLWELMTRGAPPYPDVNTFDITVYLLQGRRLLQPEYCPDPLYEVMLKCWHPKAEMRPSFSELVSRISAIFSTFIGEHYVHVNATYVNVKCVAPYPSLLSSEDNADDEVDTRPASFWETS
T2 sequence (F6ZDS4 whole entry partner, the tested form may be a part): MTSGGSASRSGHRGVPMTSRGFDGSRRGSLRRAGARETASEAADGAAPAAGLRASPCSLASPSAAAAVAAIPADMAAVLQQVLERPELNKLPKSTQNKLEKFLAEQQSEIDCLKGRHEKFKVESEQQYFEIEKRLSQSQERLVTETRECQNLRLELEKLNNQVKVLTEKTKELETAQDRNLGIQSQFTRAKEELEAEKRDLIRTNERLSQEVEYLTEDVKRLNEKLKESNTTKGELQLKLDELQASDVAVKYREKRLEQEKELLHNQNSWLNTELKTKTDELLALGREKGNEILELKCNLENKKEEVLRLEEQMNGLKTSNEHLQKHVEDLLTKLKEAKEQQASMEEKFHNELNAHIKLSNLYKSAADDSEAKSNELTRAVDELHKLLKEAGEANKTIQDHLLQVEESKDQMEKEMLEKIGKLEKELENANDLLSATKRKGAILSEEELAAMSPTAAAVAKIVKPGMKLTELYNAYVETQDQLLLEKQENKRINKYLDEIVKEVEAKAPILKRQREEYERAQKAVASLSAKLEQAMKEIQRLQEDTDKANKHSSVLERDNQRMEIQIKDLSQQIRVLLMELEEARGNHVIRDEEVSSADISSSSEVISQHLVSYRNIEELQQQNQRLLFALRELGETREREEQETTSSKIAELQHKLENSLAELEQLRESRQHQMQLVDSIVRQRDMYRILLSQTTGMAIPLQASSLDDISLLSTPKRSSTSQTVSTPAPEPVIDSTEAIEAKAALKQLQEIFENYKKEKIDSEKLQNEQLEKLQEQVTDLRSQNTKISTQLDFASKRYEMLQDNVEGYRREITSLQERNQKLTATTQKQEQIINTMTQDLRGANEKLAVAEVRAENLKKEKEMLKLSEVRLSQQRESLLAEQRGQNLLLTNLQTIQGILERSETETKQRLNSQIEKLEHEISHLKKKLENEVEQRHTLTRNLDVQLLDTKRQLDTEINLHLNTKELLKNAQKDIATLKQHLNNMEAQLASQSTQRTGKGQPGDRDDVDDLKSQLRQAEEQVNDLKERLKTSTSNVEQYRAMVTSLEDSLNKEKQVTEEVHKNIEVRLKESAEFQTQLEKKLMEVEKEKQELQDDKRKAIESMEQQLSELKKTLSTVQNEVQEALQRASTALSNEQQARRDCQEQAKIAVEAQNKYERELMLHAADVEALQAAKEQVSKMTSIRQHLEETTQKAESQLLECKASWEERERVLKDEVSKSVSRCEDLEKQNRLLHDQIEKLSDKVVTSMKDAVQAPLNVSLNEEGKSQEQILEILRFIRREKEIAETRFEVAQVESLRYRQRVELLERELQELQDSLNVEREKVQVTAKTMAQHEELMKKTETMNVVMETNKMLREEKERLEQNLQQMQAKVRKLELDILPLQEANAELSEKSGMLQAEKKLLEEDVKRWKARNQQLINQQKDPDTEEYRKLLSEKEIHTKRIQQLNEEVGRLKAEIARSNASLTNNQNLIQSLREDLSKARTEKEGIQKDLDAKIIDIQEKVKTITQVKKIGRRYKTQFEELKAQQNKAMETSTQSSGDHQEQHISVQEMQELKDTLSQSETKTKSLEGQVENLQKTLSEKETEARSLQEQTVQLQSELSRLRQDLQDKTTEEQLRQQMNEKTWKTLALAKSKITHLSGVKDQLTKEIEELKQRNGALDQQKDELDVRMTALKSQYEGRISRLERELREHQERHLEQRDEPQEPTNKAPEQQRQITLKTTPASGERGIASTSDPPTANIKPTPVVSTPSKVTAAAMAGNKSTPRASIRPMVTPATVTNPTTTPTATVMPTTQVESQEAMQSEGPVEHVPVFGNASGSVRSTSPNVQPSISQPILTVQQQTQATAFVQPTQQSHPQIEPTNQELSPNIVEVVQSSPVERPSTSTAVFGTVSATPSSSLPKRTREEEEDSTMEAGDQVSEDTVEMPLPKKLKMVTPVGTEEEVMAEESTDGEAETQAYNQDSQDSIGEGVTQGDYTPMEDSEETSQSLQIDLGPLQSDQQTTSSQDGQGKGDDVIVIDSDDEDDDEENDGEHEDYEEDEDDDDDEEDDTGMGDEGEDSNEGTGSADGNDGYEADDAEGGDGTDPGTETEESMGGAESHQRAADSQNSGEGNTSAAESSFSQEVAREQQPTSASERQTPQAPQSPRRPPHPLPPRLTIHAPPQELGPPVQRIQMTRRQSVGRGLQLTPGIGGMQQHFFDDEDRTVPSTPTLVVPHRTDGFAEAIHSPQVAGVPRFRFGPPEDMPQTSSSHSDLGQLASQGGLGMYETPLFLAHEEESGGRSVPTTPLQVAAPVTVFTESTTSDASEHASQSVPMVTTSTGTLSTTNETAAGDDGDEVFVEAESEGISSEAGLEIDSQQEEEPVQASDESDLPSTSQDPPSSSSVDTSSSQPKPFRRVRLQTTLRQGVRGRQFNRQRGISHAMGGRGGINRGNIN
T2 sequence (P16056 25-1379 limits assumed): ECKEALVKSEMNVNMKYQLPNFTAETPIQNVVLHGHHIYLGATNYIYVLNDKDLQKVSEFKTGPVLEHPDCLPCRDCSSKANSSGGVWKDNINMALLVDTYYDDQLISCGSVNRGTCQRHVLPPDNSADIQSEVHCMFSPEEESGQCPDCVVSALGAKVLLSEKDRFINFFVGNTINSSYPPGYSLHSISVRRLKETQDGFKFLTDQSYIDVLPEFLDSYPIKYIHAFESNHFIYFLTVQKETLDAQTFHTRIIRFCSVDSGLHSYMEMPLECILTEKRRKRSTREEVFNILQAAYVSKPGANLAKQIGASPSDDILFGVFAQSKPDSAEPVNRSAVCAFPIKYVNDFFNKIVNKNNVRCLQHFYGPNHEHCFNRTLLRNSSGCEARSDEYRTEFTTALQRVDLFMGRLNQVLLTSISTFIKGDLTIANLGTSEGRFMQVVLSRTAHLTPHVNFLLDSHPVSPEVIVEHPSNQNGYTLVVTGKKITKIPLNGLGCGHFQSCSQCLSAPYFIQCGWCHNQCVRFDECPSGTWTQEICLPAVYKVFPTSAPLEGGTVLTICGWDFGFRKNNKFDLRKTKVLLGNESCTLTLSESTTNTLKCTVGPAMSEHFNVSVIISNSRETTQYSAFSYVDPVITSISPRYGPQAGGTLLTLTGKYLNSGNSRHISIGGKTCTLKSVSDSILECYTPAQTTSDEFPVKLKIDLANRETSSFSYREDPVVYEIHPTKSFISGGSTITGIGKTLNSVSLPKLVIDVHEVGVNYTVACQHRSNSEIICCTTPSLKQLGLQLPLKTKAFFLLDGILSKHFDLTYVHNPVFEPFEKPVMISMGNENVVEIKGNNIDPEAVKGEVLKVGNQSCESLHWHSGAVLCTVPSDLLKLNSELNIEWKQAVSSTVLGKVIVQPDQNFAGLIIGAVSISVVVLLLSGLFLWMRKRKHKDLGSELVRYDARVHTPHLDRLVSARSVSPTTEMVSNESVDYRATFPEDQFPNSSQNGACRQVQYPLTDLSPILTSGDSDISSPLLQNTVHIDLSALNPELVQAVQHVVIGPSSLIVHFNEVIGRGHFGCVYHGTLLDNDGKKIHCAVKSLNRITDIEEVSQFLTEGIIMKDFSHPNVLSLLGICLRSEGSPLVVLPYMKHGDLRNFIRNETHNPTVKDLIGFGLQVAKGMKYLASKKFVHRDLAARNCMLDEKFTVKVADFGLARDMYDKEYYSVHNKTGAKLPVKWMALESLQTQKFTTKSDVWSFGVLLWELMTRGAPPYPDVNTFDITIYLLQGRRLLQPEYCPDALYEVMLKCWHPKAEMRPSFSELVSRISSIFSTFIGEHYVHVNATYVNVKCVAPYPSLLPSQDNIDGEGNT

Fc1ccc(-c2cnc3nnc(C(F)(F)c4ccc5ncccc5c4)n3n2)cc1
AUC(0-inf) [1]: 2380 ng·h/mL | inhibition [2]: 2.1% | inhibition [3]: 10.6% | inhibition [4]: 31.5% | inhibition [5]: 26.8% | Ratio IC50 [6]: 10000 | Ratio IC50 [7]: 10000 | inhibition [8]: 11.5% | inhibition [9]: 8.5% | inhibition [10]: Active | inhibition [11]: Active | inhibition [12]: Active | inhibition [13]: Active | inhibition [14]: Active | inhibition [15]: Active | IC50 [16]: > 1000 nM | IC50 [17]: > 1000 nM | IC50 (NCI-H226): > 10000 nM | inhibition in vivo at 6.25 mg/kg [18]: 46.8% | Ratio IC50 [19]: > 10000 | Ratio IC50 [20]: > 10000 | Ratio IC50 [21]: > 10000 | Ratio IC50 [22]: > 10000
